# Experimental data published in ChEMBL document CHEMBL5058577, “EUbOPEN Chemogenomics Library 2 (Multiplex)” (2022).
# System: U2OS
# Assay: Multiplex assay against U2OS
# Assay type: toxicity, cell-based
# Conditions: human
# Method in brief: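 Live cells were stained at seeding with Hoechst33342, BioTracker Green Microtubule Cytoskeleton Dye, MitoTracker Red and Annexin V Alexa Fluor 680. Following compound addition, they were imaged on a CQ1 microscope at 37°C and 5% CO2 and gated by CellPathfinder machine learning into Hoechst high-intensity objects or normal cells, with normal cells split into healthy, pyknosed or fragmented nuclei and pyknosed cells into mitotic or apoptotic. Tubulin, mitochondrial-mass and membrane-permeability phenotypes are per cents of healthy-nucleus cells.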
# [1] = 12 h, 1 µM, compound concentration 1 uM, replicate 1
# [2] = 12 h, 1 µM, compound concentration 1 uM, replicate 2
# [3] = 12 h, 10 µM, compound concentration 10 uM, replicate 1
# [4] = 12 h, 10 µM, compound concentration 10 uM, replicate 2
# [5] = 24 h, 1 µM, compound concentration 1 uM, replicate 1
# [6] = 24 h, 1 µM, compound concentration 1 uM, replicate 2
# [7] = 24 h, 10 µM, compound concentration 10 uM, replicate 1
# [8] = 24 h, 10 µM, compound concentration 10 uM, replicate 2
# [9] = 48 h, 1 µM, compound concentration 1 uM, replicate 1
# [10] = 48 h, 1 µM, compound concentration 1 uM, replicate 2
# [11] = 48 h, 10 µM, compound concentration 10 uM, replicate 1
# [12] = 48 h, 10 µM, compound concentration 10 uM, replicate 2
structure (smiles),measurement,setting,value
S=C(NCCCc1c[nH]cn1)NCCCN(Cc1ccc(Cl)c(Cl)c1)c1ccc(Br)cn1,Population Apoptotic (%),[1],75%
same,Population Fragmented Nuclei (%),[1],27%
same,Population Healthy Nuclei (%),[1],63%
same,Population Hoechst High Intensity Objects (%),[1],2%
same,Population Membrane Permeable-Phenotype (%),[1],13%
same,Population Mitochondria Different-Phenotype (%),[1],2%
same,Population Mitotic Cells (%),[1],25%
same,Population Normal (%),[1],97%
same,Population Pyknosed Nuclei (%),[1],9%
same,Population Tubulin-Different-Phenotype (%),[1],6%
same,Total Cell Count,[1],228
same,Population Apoptotic (%),[2],80%
same,Population Fragmented Nuclei (%),[2],20%
same,Population Healthy Nuclei (%),[2],68%
same,Population Hoechst High Intensity Objects (%),[2],3%
same,Population Membrane Permeable-Phenotype (%),[2],6%
same,Population Mitochondria Different-Phenotype (%),[2],9%
same,Population Mitotic Cells (%),[2],20%
same,Population Normal (%),[2],96%
same,Population Pyknosed Nuclei (%),[2],11%
same,Population Tubulin-Different-Phenotype (%),[2],1%
same,Total Cell Count,[2],93
same,Population Apoptotic (%),[3],66%
same,Population Fragmented Nuclei (%),[3],27%
same,Population Healthy Nuclei (%),[3],46%
same,Population Hoechst High Intensity Objects (%),[3],6%
same,Population Membrane Permeable-Phenotype (%),[3],86%
same,Population Mitochondria Different-Phenotype (%),[3],26%
same,Population Mitotic Cells (%),[3],33%
same,Population Normal (%),[3],93%
same,Population Pyknosed Nuclei (%),[3],26%
same,Population Tubulin-Different-Phenotype (%),[3],83%
same,Total Cell Count,[3],220
same,Population Apoptotic (%),[4],58%
same,Population Fragmented Nuclei (%),[4],24%
same,Population Hoechst High Intensity Objects (%),[4],0%
same,Population Membrane Permeable-Phenotype (%),[4],84%
same,Population Mitochondria Different-Phenotype (%),[4],60%
same,Population Mitotic Cells (%),[4],41%
same,Population Normal (%),[4],100%
same,Population Pyknosed Nuclei (%),[4],29%
same,Population Tubulin-Different-Phenotype (%),[4],89%
same,Total Cell Count,[4],82
same,Population Apoptotic (%),[5],81%
same,Population Fragmented Nuclei (%),[5],22%
same,Population Healthy Nuclei (%),[5],69%
same,Population Hoechst High Intensity Objects (%),[5],3%
same,Population Membrane Permeable-Phenotype (%),[5],11%
same,Population Mitochondria Different-Phenotype (%),[5],3%
same,Population Mitotic Cells (%),[5],18%
same,Population Normal (%),[5],96%
same,Population Pyknosed Nuclei (%),[5],8%
same,Population Tubulin-Different-Phenotype (%),[5],9%
same,Total Cell Count,[5],285
same,Population Apoptotic (%),[6],100%
same,Population Fragmented Nuclei (%),[6],30%
same,Population Healthy Nuclei (%),[6],65%
same,Population Hoechst High Intensity Objects (%),[6],1%
same,Population Membrane Permeable-Phenotype (%),[6],7%
same,Population Mitochondria Different-Phenotype (%),[6],5%
same,Population Mitotic Cells (%),[6],0%
same,Population Normal (%),[6],98%
same,Population Pyknosed Nuclei (%),[6],4%
same,Population Tubulin-Different-Phenotype (%),[6],3%
same,Total Cell Count,[6],125
same,Population Apoptotic (%),[7],62%
same,Population Fragmented Nuclei (%),[7],33%
same,Population Healthy Nuclei (%),[7],38%
same,Population Hoechst High Intensity Objects (%),[7],5%
same,Population Membrane Permeable-Phenotype (%),[7],59%
same,Population Mitochondria Different-Phenotype (%),[7],17%
same,Population Mitotic Cells (%),[7],37%
same,Population Normal (%),[7],94%
same,Population Pyknosed Nuclei (%),[7],28%
same,Population Tubulin-Different-Phenotype (%),[7],54%
same,Total Cell Count,[7],227
same,Population Apoptotic (%),[8],60%
same,Population Fragmented Nuclei (%),[8],29%
same,Population Healthy Nuclei (%),[8],40%
same,Population Hoechst High Intensity Objects (%),[8],2%
same,Population Membrane Permeable-Phenotype (%),[8],77%
same,Population Mitochondria Different-Phenotype (%),[8],32%
same,Population Mitotic Cells (%),[8],39%
same,Population Normal (%),[8],97%
same,Population Pyknosed Nuclei (%),[8],29%
same,Population Tubulin-Different-Phenotype (%),[8],64%
same,Total Cell Count,[8],79
same,Population Apoptotic (%),[9],83%
same,Population Fragmented Nuclei (%),[9],17%
same,Population Healthy Nuclei (%),[9],74%
same,Population Hoechst High Intensity Objects (%),[9],1%
same,Population Membrane Permeable-Phenotype (%),[9],5%
same,Population Mitochondria Different-Phenotype (%),[9],3%
same,Population Mitotic Cells (%),[9],16%
same,Population Normal (%),[9],98%
same,Population Pyknosed Nuclei (%),[9],7%
same,Population Tubulin-Different-Phenotype (%),[9],2%
same,Total Cell Count,[9],409
same,Population Apoptotic (%),[10],87%
same,Population Fragmented Nuclei (%),[10],28%
same,Population Healthy Nuclei (%),[10],60%
same,Population Hoechst High Intensity Objects (%),[10],0%
same,Population Mitotic Cells (%),[10],12%
same,Population Normal (%),[10],99%
same,Population Pyknosed Nuclei (%),[10],11%
same,Population Tubulin-Different-Phenotype (%),[10],3%
same,Total Cell Count,[10],211
same,Population Apoptotic (%),[11],70%
same,Population Fragmented Nuclei (%),[11],43%
same,Population Healthy Nuclei (%),[11],8%
same,Population Hoechst High Intensity Objects (%),[11],21%
same,Population Membrane Permeable-Phenotype (%),[11],46%
same,Population Mitochondria Different-Phenotype (%),[11],20%
same,Population Mitotic Cells (%),[11],29%
same,Population Normal (%),[11],78%
same,Population Pyknosed Nuclei (%),[11],47%
same,Population Tubulin-Different-Phenotype (%),[11],26%
same,Total Cell Count,[11],230
same,Population Apoptotic (%),[12],73%
same,Population Fragmented Nuclei (%),[12],50%
same,Population Healthy Nuclei (%),[12],15%
same,Population Hoechst High Intensity Objects (%),[12],15%
same,Population Membrane Permeable-Phenotype (%),[12],57%
same,Population Mitochondria Different-Phenotype (%),[12],42%
same,Population Mitotic Cells (%),[12],26%
same,Population Normal (%),[12],84%
same,Population Pyknosed Nuclei (%),[12],33%
same,Population Tubulin-Different-Phenotype (%),[12],57%
same,Total Cell Count,[12],105
CC(C)(C)c1ccc(CSc2cnn(C(C)(C)C)c(=O)c2Cl)cc1 [PYRIDABEN],Population Apoptotic (%),[1],79%
same,Population Fragmented Nuclei (%),[1],28%
same,Population Healthy Nuclei (%),[1],61%
same,Population Hoechst High Intensity Objects (%),[1],3%
same,Population Membrane Permeable-Phenotype (%),[1],3%
same,Population Mitochondria Different-Phenotype (%),[1],1%
same,Population Mitotic Cells (%),[1],20%
same,Population Normal (%),[1],97%
same,Population Pyknosed Nuclei (%),[1],9%
same,Population Tubulin-Different-Phenotype (%),[1],2%
same,Total Cell Count,[1],267
same,Population Apoptotic (%),[2],63%
same,Population Fragmented Nuclei (%),[2],11%
same,Population Healthy Nuclei (%),[2],81%
same,Population Hoechst High Intensity Objects (%),[2],0%
same,Population Membrane Permeable-Phenotype (%),[2],4%
same,Population Mitotic Cells (%),[2],36%
same,Population Normal (%),[2],99%
same,Population Pyknosed Nuclei (%),[2],7%
same,Population Tubulin-Different-Phenotype (%),[2],3%
same,Total Cell Count,[2],152
same,Population Apoptotic (%),[3],83%
same,Population Fragmented Nuclei (%),[3],28%
same,Population Healthy Nuclei (%),[3],57%
same,Population Hoechst High Intensity Objects (%),[3],1%
same,Population Membrane Permeable-Phenotype (%),[3],5%
same,Population Mitochondria Different-Phenotype (%),[3],5%
same,Population Mitotic Cells (%),[3],16%
same,Population Normal (%),[3],98%
same,Population Pyknosed Nuclei (%),[3],14%
same,Population Tubulin-Different-Phenotype (%),[3],3%
same,Total Cell Count,[3],209
same,Population Apoptotic (%),[4],87%
same,Population Fragmented Nuclei (%),[4],15%
same,Population Healthy Nuclei (%),[4],73%
same,Population Hoechst High Intensity Objects (%),[4],0%
same,Population Mitochondria Different-Phenotype (%),[4],2%
same,Population Mitotic Cells (%),[4],12%
same,Population Normal (%),[4],100%
same,Population Pyknosed Nuclei (%),[4],11%
same,Population Tubulin-Different-Phenotype (%),[4],2%
same,Total Cell Count,[4],141
same,Population Apoptotic (%),[5],83%
same,Population Fragmented Nuclei (%),[5],28%
same,Population Healthy Nuclei (%),[5],58%
same,Population Hoechst High Intensity Objects (%),[5],1%
same,Population Membrane Permeable-Phenotype (%),[5],4%
same,Population Mitochondria Different-Phenotype (%),[5],1%
same,Population Mitotic Cells (%),[5],16%
same,Population Normal (%),[5],98%
same,Population Pyknosed Nuclei (%),[5],13%
same,Population Tubulin-Different-Phenotype (%),[5],1%
same,Total Cell Count,[5],286
same,Population Apoptotic (%),[6],100%
same,Population Fragmented Nuclei (%),[6],19%
same,Population Healthy Nuclei (%),[6],75%
same,Population Hoechst High Intensity Objects (%),[6],2%
same,Population Membrane Permeable-Phenotype (%),[6],3%
same,Population Mitotic Cells (%),[6],0%
same,Population Normal (%),[6],97%
same,Population Pyknosed Nuclei (%),[6],5%
same,Total Cell Count,[6],186
same,Population Apoptotic (%),[7],80%
same,Population Fragmented Nuclei (%),[7],22%
same,Population Healthy Nuclei (%),[7],61%
same,Population Hoechst High Intensity Objects (%),[7],2%
same,Population Membrane Permeable-Phenotype (%),[7],8%
same,Population Mitochondria Different-Phenotype (%),[7],3%
same,Population Mitotic Cells (%),[7],19%
same,Population Normal (%),[7],97%
same,Population Pyknosed Nuclei (%),[7],15%
same,Population Tubulin-Different-Phenotype (%),[7],6%
same,Total Cell Count,[7],234
same,Population Fragmented Nuclei (%),[8],19%
same,Population Healthy Nuclei (%),[8],68%
same,Population Hoechst High Intensity Objects (%),[8],1%
same,Population Membrane Permeable-Phenotype (%),[8],6%
same,Population Mitochondria Different-Phenotype (%),[8],1%
same,Population Mitotic Cells (%),[8],20%
same,Population Normal (%),[8],98%
same,Population Pyknosed Nuclei (%),[8],12%
same,Population Tubulin-Different-Phenotype (%),[8],2%
same,Total Cell Count,[8],167
same,Population Apoptotic (%),[9],76%
same,Population Fragmented Nuclei (%),[9],26%
same,Population Healthy Nuclei (%),[9],63%
same,Population Hoechst High Intensity Objects (%),[9],3%
same,Population Membrane Permeable-Phenotype (%),[9],6%
same,Population Mitochondria Different-Phenotype (%),[9],3%
same,Population Mitotic Cells (%),[9],23%
same,Population Normal (%),[9],96%
same,Population Pyknosed Nuclei (%),[9],9%
same,Population Tubulin-Different-Phenotype (%),[9],3%
same,Total Cell Count,[9],361
same,Population Apoptotic (%),[10],84%
same,Population Fragmented Nuclei (%),[10],19%
same,Population Healthy Nuclei (%),[10],70%
same,Population Hoechst High Intensity Objects (%),[10],6%
same,Population Membrane Permeable-Phenotype (%),[10],5%
same,Population Mitotic Cells (%),[10],15%
same,Population Normal (%),[10],93%
same,Population Tubulin-Different-Phenotype (%),[10],2%
same,Total Cell Count,[10],212
same,Population Apoptotic (%),[11],90%
same,Population Fragmented Nuclei (%),[11],20%
same,Population Healthy Nuclei (%),[11],64%
same,Population Hoechst High Intensity Objects (%),[11],4%
same,Population Membrane Permeable-Phenotype (%),[11],9%
same,Population Mitochondria Different-Phenotype (%),[11],4%
same,Population Mitotic Cells (%),[11],10%
same,Population Normal (%),[11],95%
same,Population Pyknosed Nuclei (%),[11],14%
same,Population Tubulin-Different-Phenotype (%),[11],6%
same,Total Cell Count,[11],280
same,Population Apoptotic (%),[12],95%
same,Population Fragmented Nuclei (%),[12],16%
same,Population Healthy Nuclei (%),[12],70%
same,Population Hoechst High Intensity Objects (%),[12],3%
same,Population Membrane Permeable-Phenotype (%),[12],5%
same,Population Mitochondria Different-Phenotype (%),[12],6%
same,Population Mitotic Cells (%),[12],4%
same,Population Normal (%),[12],96%
same,Population Pyknosed Nuclei (%),[12],13%
same,Population Tubulin-Different-Phenotype (%),[12],4%
same,Total Cell Count,[12],191
